Data reported in ChEMBL document CHEMBL4406821, “Novel dual inhibitors targeting CDK4 and VEGFR2 synergistically suppressed cancer progression and angiogenesis” (Eur J Med Chem, 2019).
Activity calls are given as the source filed them. The calls are words filed in the database; no cut-off is given here.

Legend:
[1] = target: Serine/threonine-protein kinase PAK 3 (Homo sapiens) (UniProt O75914); assay: Inhibition of recombinant human full length PAK3 at 1 uM using RRRLSFAEPG as substrate incubated for 40 mins in presence of [gamma-33P]-ATP by scintillation counting method relative to control
Chain of Serine/threonine-protein kinase PAK 3 (Homo sapiens) (O75914 whole entry, looked up): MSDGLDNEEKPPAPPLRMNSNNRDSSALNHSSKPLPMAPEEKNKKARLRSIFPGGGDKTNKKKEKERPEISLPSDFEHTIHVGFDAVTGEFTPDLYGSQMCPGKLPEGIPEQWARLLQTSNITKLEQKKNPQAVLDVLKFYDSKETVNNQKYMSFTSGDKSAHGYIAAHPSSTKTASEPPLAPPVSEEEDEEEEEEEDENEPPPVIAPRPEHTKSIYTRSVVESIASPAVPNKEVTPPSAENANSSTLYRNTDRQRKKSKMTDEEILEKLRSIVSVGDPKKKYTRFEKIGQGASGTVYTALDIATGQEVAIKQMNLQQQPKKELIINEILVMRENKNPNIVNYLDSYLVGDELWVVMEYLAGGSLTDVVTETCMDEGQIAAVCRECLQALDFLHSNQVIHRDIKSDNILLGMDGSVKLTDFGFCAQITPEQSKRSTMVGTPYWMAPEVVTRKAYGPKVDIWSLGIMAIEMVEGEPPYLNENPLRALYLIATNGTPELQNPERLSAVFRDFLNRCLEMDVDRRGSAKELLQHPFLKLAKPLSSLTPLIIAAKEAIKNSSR
Procedure, shortened: (§1)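 Tested at a single 1 uM in an outsourced commercial kinase-profiling panel, read as percent inhibition. Each value is the mean of two independent experiments.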

HeLa = assay: Induction of apoptosis in human HeLa cells assessed as decrease in Bcl2 expression at 40 to 80 nM incubated for 48 hrs by Western blot analysis; assay type: functional, cell-based
Procedure, shortened: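 Cells were treated for 48 h, washed three times with PBS, and lysed in RIPA buffer. Immunoblots used anti-Rb, anti-phospho-Rb, anti-Ki67 and anti-Bcl-2 (each 1:1000), with β-actin as loading control.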

[2] = target: Tyrosine-protein kinase BTK (Homo sapiens) (UniProt Q06187); assay: Inhibition of recombinant full length human BTK at 1 uM using LSNLYHQGKFLQT as substrate incubated for 40 mins in presence of [gamma-33P]-ATP by scintillation counting method relative to control; procedure, shortened: as §1
[3] = AUC (0 to t) in Sprague-Dawley rat at 10 mg/kg, iv by HPLC-MS analysis; assay type: ADME, organism-based; settings: in vivo
Procedure, shortened: (§2)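 Rats fitted with jugular vein catheters for serial blood sampling. Compound dissolved in saline with 5% (v/v) DMSO and given as a single 10 mg/kg dose iv or po after an overnight fast, n = 5 per group. Plasma isolated at once and measured by HPLC with tandem MS detection. Parameters derived by noncompartmental fitting.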

SiHa [4] = assay: Antiangiogenic activity against human SiHa cells xenografted in orally dosed NOD/SCID BALB/c mouse assessed as reduction in CD31 expression measured after 21 days by hematoxylin and eosin staining based immunohistochemistry; assay type: functional, organism-based
Procedure, shortened: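 Female NOD/SCID Balb/c mice, 6–8 weeks old, received 2×10^6 SiHa cells subcutaneously in the right flank. Once tumors reached 100 mm³, mice were randomized, 5 per group, and gavaged once daily for 21 days. Formalin-fixed, paraffin-embedded tumor sections were stained with Ki67 or CD31 antibody (1:100, 4 °C overnight), then biotin secondary and ABC-peroxidase/DAB, with hematoxylin counterstain.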

[5] = target: Inhibitor of nuclear factor kappa-B kinase subunit alpha (Homo sapiens) (UniProt O15111); assay: Inhibition of recombinant human full length IKKalpha at 1 uM using peptide as substrate incubated for 40 mins in presence of [gamma-33P]-ATP by scintillation counting method relative to control; procedure, shortened: as §1
Chain of Inhibitor of nuclear factor kappa-B kinase subunit alpha (Homo sapiens) (O15111 whole entry): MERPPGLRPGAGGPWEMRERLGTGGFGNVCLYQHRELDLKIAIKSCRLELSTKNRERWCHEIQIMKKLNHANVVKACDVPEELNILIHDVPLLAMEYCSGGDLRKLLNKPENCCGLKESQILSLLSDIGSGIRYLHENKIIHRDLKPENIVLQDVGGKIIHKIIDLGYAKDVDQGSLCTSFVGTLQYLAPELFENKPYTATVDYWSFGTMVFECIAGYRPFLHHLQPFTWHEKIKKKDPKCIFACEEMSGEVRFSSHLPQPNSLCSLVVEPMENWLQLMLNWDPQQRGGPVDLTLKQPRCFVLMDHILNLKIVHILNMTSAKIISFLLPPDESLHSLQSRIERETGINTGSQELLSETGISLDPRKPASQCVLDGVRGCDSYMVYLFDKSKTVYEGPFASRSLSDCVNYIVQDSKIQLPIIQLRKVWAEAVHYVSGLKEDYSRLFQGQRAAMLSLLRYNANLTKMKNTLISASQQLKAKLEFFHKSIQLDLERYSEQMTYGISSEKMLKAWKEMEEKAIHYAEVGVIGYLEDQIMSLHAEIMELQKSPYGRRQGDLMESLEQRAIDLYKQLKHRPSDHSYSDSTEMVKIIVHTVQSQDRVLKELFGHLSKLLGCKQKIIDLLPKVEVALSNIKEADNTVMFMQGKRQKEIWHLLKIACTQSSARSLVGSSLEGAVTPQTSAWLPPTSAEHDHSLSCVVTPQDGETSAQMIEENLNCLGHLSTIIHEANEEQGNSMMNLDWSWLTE

[6] = system: Mast/stem cell growth factor receptor Kit (Homo sapiens), P10721 [V560G]; assay: Inhibition of recombinant human cKIT V560G mutant (544 to end residues) at 1 uM using GGMEDIYFEFMGG as substrate incubated for 40 mins in presence of [gamma-33P]-ATP by scintillation counting method relative to control; procedure, shortened: as §1
Chain of Mast/stem cell growth factor receptor Kit (Homo sapiens), P10721 [V560G] (P10721 whole entry V560G, the tested form may be a part): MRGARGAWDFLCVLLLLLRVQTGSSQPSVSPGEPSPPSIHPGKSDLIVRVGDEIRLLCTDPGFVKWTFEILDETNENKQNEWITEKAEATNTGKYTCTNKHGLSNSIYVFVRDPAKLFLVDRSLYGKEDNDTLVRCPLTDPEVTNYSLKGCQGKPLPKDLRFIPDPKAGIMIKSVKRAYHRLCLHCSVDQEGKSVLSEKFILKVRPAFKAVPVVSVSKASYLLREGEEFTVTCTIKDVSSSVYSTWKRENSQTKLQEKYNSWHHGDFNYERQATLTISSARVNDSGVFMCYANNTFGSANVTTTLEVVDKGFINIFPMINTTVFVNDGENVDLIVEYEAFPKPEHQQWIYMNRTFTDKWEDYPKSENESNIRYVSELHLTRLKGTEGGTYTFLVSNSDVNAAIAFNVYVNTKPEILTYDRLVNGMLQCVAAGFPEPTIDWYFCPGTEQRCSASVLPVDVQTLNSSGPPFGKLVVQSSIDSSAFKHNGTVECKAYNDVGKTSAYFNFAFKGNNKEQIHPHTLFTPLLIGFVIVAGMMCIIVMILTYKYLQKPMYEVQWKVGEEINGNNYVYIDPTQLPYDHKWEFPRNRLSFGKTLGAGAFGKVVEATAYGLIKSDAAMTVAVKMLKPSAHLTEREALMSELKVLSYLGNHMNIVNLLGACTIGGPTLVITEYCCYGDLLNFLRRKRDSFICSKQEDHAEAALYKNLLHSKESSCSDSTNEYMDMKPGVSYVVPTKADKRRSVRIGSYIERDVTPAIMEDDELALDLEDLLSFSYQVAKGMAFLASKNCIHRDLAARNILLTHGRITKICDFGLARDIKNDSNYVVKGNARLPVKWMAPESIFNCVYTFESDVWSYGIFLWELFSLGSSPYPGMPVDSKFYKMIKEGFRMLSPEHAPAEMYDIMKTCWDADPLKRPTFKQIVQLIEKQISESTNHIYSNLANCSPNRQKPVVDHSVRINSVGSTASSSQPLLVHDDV

[7] = target: Mitogen-activated protein kinase kinase kinase 9 (Homo sapiens) (UniProt P80192); assay: Inhibition of recombinant human MLK1 (134 to 414 residues) at 1 uM using casein as substrate incubated for 40 mins in presence of [gamma-33P]-ATP by scintillation counting method relative to control
Chain of Mitogen-activated protein kinase kinase kinase 9 (Homo sapiens) (P80192 whole entry, looked up, the tested form may be a part): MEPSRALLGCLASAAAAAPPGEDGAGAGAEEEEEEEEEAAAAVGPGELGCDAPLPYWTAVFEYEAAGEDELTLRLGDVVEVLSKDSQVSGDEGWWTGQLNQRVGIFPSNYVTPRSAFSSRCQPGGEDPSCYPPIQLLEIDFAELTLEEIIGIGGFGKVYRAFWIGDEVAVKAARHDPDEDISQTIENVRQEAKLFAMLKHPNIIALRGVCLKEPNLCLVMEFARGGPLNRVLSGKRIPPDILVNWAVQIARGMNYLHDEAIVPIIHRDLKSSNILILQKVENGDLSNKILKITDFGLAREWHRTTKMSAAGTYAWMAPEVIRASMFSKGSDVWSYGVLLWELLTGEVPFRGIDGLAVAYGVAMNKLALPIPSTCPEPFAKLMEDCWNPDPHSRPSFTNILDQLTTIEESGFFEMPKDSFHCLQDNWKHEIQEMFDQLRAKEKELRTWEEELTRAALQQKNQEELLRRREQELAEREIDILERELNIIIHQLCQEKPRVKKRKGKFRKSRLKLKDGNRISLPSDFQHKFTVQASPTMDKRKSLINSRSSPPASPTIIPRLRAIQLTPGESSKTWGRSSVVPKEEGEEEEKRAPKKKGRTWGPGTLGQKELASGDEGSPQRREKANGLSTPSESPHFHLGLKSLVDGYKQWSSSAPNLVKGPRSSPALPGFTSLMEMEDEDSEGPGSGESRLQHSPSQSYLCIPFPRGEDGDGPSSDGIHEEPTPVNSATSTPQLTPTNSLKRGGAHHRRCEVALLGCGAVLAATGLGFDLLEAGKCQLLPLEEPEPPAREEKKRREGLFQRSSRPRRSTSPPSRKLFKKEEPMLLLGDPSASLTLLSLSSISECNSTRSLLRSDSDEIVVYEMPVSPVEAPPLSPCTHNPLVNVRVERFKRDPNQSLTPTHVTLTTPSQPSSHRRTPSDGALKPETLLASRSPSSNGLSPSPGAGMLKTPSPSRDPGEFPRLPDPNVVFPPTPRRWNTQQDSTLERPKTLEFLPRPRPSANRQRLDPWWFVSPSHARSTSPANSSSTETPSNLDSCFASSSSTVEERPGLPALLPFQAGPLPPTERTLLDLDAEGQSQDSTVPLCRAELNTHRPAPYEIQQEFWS

[8] = target: Ephrin type-A receptor 1 (Homo sapiens) (UniProt P21709); assay: Inhibition of recombinant human EPhA1 (568 to end residues) at 1 uM using KKKSPGEYVNIEFG as substrate incubated for 40 mins in presence of [gamma-33P]-ATP by scintillation counting method relative to control
[9] = target: SRSF protein kinase 1 (Homo sapiens) (UniProt Q96SB4); assay: Inhibition of recombinant human SRPK1 (2 to end residues) at 1 uM using RSRSRSRSRSRSRSR as substrate incubated for 40 mins in presence of [gamma-33P]-ATP by scintillation counting method relative to control
Chain of SRSF protein kinase 1 (Homo sapiens) (Q96SB4 whole entry, the tested form may be a part): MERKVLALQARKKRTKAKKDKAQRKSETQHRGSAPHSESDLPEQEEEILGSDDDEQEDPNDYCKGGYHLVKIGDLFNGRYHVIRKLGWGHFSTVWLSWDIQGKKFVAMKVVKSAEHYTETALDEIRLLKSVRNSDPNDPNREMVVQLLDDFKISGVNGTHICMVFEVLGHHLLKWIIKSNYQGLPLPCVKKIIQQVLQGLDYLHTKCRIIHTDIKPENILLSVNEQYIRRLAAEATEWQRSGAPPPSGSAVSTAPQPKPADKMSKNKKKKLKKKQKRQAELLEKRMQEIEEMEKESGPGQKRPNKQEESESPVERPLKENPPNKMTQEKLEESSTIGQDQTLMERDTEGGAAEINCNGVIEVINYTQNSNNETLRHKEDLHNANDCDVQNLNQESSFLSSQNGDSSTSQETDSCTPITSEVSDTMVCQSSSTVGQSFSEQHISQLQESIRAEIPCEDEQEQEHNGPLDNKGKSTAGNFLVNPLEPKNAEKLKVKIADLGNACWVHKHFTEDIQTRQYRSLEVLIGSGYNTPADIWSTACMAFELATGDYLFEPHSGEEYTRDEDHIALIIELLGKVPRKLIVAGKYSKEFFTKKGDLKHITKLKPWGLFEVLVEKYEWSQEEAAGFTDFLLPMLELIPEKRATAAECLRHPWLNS

[10] = target: Ephrin type-A receptor 2 (Homo sapiens) (UniProt P29317); assay: Inhibition of recombinant human EPhA2 (596 to 900 residues) at 1 uM using poly(Glu, Tyr) 4:1as substrate incubated for 40 mins in presence of [gamma-33P]-ATP by scintillation counting method relative to control
[11] = target: Serine/threonine-protein kinase BRSK1 (Homo sapiens) (UniProt Q8TDC3); assay: Inhibition of recombinant human BRSK1 (2 to end residues) at 1 uM using KKKVSRSGLYRSP as substrate incubated for 40 mins in presence of [gamma-33P]-ATP by scintillation counting method relative to control
Chain of Serine/threonine-protein kinase BRSK1 (Homo sapiens) (Q8TDC3 whole entry): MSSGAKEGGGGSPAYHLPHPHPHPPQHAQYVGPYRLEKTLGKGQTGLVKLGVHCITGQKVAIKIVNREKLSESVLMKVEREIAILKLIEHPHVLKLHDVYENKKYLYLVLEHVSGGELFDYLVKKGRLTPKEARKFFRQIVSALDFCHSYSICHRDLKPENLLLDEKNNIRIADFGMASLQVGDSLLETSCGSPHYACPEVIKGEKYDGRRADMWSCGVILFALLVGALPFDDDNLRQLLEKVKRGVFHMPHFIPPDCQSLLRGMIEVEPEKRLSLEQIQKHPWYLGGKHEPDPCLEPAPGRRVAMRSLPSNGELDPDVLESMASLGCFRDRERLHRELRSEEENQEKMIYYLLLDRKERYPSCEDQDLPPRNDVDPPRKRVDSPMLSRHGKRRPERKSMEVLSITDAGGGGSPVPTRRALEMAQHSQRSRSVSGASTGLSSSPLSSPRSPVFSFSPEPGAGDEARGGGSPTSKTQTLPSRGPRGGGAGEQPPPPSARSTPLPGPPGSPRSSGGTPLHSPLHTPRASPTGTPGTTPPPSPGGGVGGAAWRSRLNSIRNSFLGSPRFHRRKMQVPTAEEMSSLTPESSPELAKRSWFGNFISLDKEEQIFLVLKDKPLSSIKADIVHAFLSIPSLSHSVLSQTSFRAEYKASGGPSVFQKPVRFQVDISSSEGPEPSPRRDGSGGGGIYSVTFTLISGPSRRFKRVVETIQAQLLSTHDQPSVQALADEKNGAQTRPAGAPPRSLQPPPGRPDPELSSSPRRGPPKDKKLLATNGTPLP
Procedure, shortened: (§3)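 Kinase panel profiling at 1 μM performed by Eurofins KinaseProfiler; percent inhibition reported as mean of two independent experiments.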

[12] = AUMC (0 to t) in Sprague-Dawley rat at 10 mg/kg, iv by HPLC-MS analysis; assay type: ADME, organism-based; settings: in vivo; procedure, shortened: as §2
[13] = target: Calcium/calmodulin-dependent protein kinase type 1D (Homo sapiens) (UniProt Q8IU85); assay: Inhibition of recombinant full length human CAMKIdelta at 1 uM using calmodulin as substrate incubated for 40 mins in presence of [gamma-33P]-ATP by scintillation counting method relative to control; procedure, shortened: as §3
[14] = target: Serine/threonine-protein kinase D2 (Homo sapiens) (UniProt Q9BZL6); assay: Inhibition of recombinant human full length PKD2 at 1 uM using KKLNRTLSVA as substrate incubated for 40 mins in presence of [gamma-33P]-ATP by scintillation counting method relative to control
[15] = target: Dual specificity mitogen-activated protein kinase kinase 1 (Homo sapiens) (UniProt Q02750); assay: Inhibition of recombinant human full length MEK1 at 1 uM using as unactive MAPK2 substrate incubated for 40 mins in presence of [gamma-33P]-ATP by scintillation counting method relative to control
[16] = target: Mitogen-activated protein kinase kinase kinase 11 (Homo sapiens) (UniProt Q16584); assay: Inhibition of recombinant human MLK3 at 1 uM incubated for 40 mins in presence of [gamma-33P]-ATP by scintillation counting method relative to control
SiHa [17] = assay: Induction of cell cycle arrest in human SiHa cells assessed as accumulation in G2/M phase at 80 nM incubated for 36 hrs by propidium iodide staining based flow cytometry; assay type: functional
Procedure, shortened: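 Cells were treated with graded concentrations for 36 h, then fixed overnight in 70% ice-cold ethanol at 4°C and resuspended in PBS. Staining used 50 µg/ml PI plus 5 µg/ml RNase at 37°C for 30 min. DNA content was analysed by FACS to give G0/G1, S and G2/M fractions.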

HUVEC = assay: Antiproliferative activity against HUVEC cells assessed as reduction in cell viability at 40 nM measured upto 72 hrs by CCK8 assay; assay type: functional, cell-based; settings: Homo sapiens
Procedure, shortened: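 HUVECs, 3×10³ cells/well, kept in 1640 medium with 10% FBS at 37°C and 5% CO₂. Cells were treated at 20 or 40 nM or vehicle, and viability was read by CCK-8 (absorbance 450 nm) at 0, 12, 24, 36, 48, 60 and 72 h. Five replicates per sample.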

[18] = target: Vascular endothelial growth factor receptor 2 (Homo sapiens, UniProt P35968); settings: HUVEC, 40 nM

Row | SMILES | inhibition [1] [%] | Activity (HeLa) | inhibition [2] [%] | AUC(0-t) [3] [ng·h/mL] | inhibition (SiHa [4]) | inhibition [5] [%] | inhibition [6] [%] | inhibition [7] [%] | inhibition [8] [%] | inhibition [9] [%] | inhibition [10] [%] | inhibition [11] [%] | AUMCt [12] [mg/L.hr] | inhibition [13] [%] | inhibition [14] [%] | inhibition [15] [%] | inhibition [16] [%] | Activity (SiHa [17]) | inhibition (HUVEC) | inhibition [18]
1 | Cc1ccc(NC(=O)C2(C(=O)Nc3ccc(Nc4ncc(F)c(-c5cc(F)c6nc(C)n(C(C)C)c6c5)n4)cc3)CC2)cc1 | 0 | Active | 0 | 10000 | Dose-dependent effect | 0 | 73 | 1 | 73 | 21 | 61 | 14 | 17 | 1 | 17 | 7 | -2 | – | – | –
2 | COc1cc2nccc(Oc3ccc(NC(=O)C4(C(=O)Nc5ccc(F)cc5)CC4)cc3)c2cc1OC [CABOZANTINIB] | – | – | – | – | – | – | – | – | – | – | – | – | – | – | – | – | – | Active | Active | Active
